From ChEMBL document CHEMBL1148117, “Synthesis and structure-activity relationship study of lamellarin derivatives” (J Nat Prod, 2002)

Assays:
[1] = system: HeLa; experiment: Cytotoxicity against human HeLa cells assessed as inhibition of colony formation after 5 to 8 days by colony assay; format: functional, cell-based
How it was run: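 HeLa cells were seeded at 100-150 cells per well and grown with a range of compound concentrations in MEM with 10% fetal calf serum for 5-8 days at 37 °C under 5% CO2/95% air. Colonies were stained with 1% methylene blue in 50% methanol and counted; a cluster of 40 or more cells counted as one colony.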

[2] = system: Human immunodeficiency virus 1; experiment: Antiviral activity against HIV1 in cell cultures assessed as inhibition of viral replication; format: functional, organism-based
[3] = system: XC; experiment: Cytotoxicity against rat XC cells assessed as inhibition of colony formation after 5 to 8 days by colony assay; format: functional, cell-based
How it was run: (§1)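 Colony-formation assay: 100-150 cells per well grown with varying concentrations of compound for 5-8 days at 37 °C under 5% CO₂/95% air. Colonies were stained with 1% methylene blue in 50% methanol and counted, with clusters of 40 or more cells scored as colonies. IC50 was estimated from dose-response curves.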

[4] = system: MDCK; experiment: Cytotoxicity against MDCK cells assessed as inhibition of colony formation after 5 to 8 days by colony assay; format: cell-based; settings: Canis lupus familiaris; how it was run: as §1
[5] = system: Vero; experiment: Cytotoxicity against african green monkey Vero cells assessed as inhibition of colony formation after 5 to 8 days by colony assay; format: cell-based; settings: Chlorocebus sabaeus; how it was run: as §1
[6] = system: MDCK; experiment: Cytotoxicity against MDCK cells at 1 mM by MTT assay; format: cell-based, Canis lupus familiaris; settings: dog, 1000 µM

**Q.** For COc1cc(-c2c3c4ccccc4oc(=O)c3n3ccc4cc(O)c(OC)cc4c23)ccc1O, which IC50 [1] is on record?
**A.** 4000 nM

**Q.** Which IC50 [1] does the source give for COc1ccc2oc(=O)c3c(c(-c4ccc(O)c(OC)c4)c4c5cc(OC)c(O)cc5ccn43)c2c1 here?
**A.** 850 nM

**Q.** For COc1ccc(-c2c3c4cc5c(cc4oc(=O)c3n3ccc4cc(OC)c(OC)cc4c23)OCO5)cc1OC, which IC50 [1] is on record?
**A.** > 100000 nM

**Q.** Which IC50 [1] does the source give for COc1cc2c(cc1O)oc(=O)c1c2c(-c2ccc(OC)c(OC)c2)c2c3cc(OC)c(OC)cc3ccn21 here?
**A.** 2500 nM

**Q.** With O=c1oc2ccccc2c2c(-c3ccc(O)c(O)c3)c3c4cc(O)c(O)cc4ccn3c12 as the molecule, how does the IC50 [1] read?
**A.** 1100 nM

**Q.** Which IC50 [1] does the source give for CC(=O)Oc1ccc(-c2c3c4cc(OC(C)=O)c(OC(C)=O)cc4oc(=O)c3n3ccc4cc(OC(C)=O)c(OC(C)=O)cc4c23)cc1OC(C)=O here?
**A.** 11000 nM

**Q.** How did the IC50 [1] turn out when COc1cc(-c2c3c4ccc(O)cc4oc(=O)c3n3ccc4cc(O)c(OC)cc4c23)ccc1O was run?
**A.** 39.5 nM

**Q.** With COc1cccc(-c2c3c4cc(OC)c(O)cc4oc(=O)c3n3ccc4cc(O)c(OC)cc4c23)c1 as the molecule, how does the IC50 [1] read?
**A.** 70 nM

**Q.** COc1ccc(-c2c3c4cc(OC)c(OS(=O)(=O)O)cc4oc(=O)c3n3ccc4cc(OC)c(OC)cc4c23)cc1O was tested. Which IC50 [2] did it give?
**A.** 8000 nM

**Q.** COc1cc2c(cc1O)oc(=O)c1c2c(-c2ccc(O)cc2)c2c3cc(OC)c(O)cc3ccn21 was tested. Which IC50 [1] did it give?
**A.** 38 nM

**Q.** Which IC50 [1] does the source give for COc1ccc(-c2c3c4ccccc4oc(=O)c3n3ccc4cc(OC)c(OC)cc4c23)cc1OC here?
**A.** 5700 nM

**Q.** And the IC50 [3]?
**A.** 5600 nM

**Q.** And the IC50 [4]?
**A.** 5600 nM

**Q.** What about the IC50 [5] of the same molecule?
**A.** 4700 nM

**Q.** What does the source list for COc1cc(-c2c3c4cc(OC)c(O)cc4oc(=O)c3n3ccc4cc(O)c(OC)cc4c23)ccc1O [LAMELLARIN D]?
**A.** IC50 [1]: 10.5 nM; IC50 [3]: 12.4 nM; IC50 [4]: 22.5 nM; IC50 [5]: 10.5 nM; Activity [6]: Non-toxic

**Q.** How did the IC50 [1] turn out when O=c1oc2cc(O)c(O)cc2c2c(-c3ccc(O)c(O)c3)c3c4cc(O)c(O)cc4ccn3c12 [LAMELLARIN H] was run?
**A.** > 100000 nM

**Q.** For CO[C@@]12[C@H](COC(N)=O)C3=C(C(=O)C(C)=C(N)C3=O)N1C[C@@H]1N[C@@H]12 [MITOMYCIN], which IC50 [1] is on record?
**A.** 68 nM
